In ChEMBL document CHEMBL1150360, “Design, synthesis, and QSAR studies of novel lysine derives as amino-peptidase N/CD13 inhibitors” (Bioorg Med Chem, 2008):

Legend:
[1] = Inhibition of aminopeptidase N
Procedure, shortened: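 Porcine kidney microsomal aminopeptidase, 4 µg/mL final, preincubated 30 min at room temperature with inhibitor. Inhibitor solutions made in assay buffer and adjusted to pH 7.5. Substrate L-Leu-p-nitroanilide in 50 mM PBS, pH 7.2, at 37 °C; hydrolysis followed as absorbance change at 405 nm. IC50 determined.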

[2] = target: 72 kDa type IV collagenase (Homo sapiens, UniProt P08253); assay: Inhibition of MMP2
Procedure, shortened: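 Gelatinase A enzyme, synthetic substrate and inhibitor dissolved together in 50 mmol/L sodium borate, pH 8.5, and incubated 30 min at 37 °C. 0.03% TNBS then added and incubated a further 20 min. Absorbance read at 450 nm.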

72 kDa type IV collagenase, sequence (P08253 whole entry): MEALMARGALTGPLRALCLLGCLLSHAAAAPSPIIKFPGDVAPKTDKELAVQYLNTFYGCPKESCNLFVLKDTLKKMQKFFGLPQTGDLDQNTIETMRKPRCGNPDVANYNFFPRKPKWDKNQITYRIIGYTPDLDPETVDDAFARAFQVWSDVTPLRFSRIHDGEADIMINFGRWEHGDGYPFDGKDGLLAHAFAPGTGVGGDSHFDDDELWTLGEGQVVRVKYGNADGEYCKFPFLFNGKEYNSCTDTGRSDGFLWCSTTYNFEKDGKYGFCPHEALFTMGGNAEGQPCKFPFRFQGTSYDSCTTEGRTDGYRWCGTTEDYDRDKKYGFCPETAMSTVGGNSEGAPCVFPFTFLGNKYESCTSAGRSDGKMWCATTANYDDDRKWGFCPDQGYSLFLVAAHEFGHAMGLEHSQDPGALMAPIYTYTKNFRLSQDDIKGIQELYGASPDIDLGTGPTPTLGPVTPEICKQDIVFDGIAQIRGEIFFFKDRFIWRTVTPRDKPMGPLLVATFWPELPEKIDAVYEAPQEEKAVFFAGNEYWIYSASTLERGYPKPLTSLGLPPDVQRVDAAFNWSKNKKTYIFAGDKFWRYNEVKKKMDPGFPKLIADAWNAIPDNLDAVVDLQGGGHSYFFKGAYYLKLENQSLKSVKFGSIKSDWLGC

SMILES | IC50 [1] [µM] | pIC50 [1] | IC50 [2] [µM]
O=C(/C=C/c1ccccc1)N[C@@H](CCCCNC(=O)OCc1ccccc1)C(=O)O | 215 | 3.67 | 50.5
CC(C)C[C@H](NC(=O)[C@@H](O)[C@H](N)Cc1ccccc1)C(=O)O [UBENIMEX] | 15.5 |  | 22
O=C(/C=C/c1ccccc1)N[C@@H](CCCCNC(=O)OCc1ccccc1)C(=O)NO | 570 | 3.24 | 3.54
O=C(NCCCC[C@H](NC(=O)c1ccc(Cl)cc1Cl)C(=O)NO)OCc1ccccc1 | 13.2 | 4.88 | 170
O=C(NCCCC[C@H](NC(=O)c1cccnc1)C(=O)O)OCc1ccccc1 | 167 | 3.78 | 3.14
O=C(NCCCC[C@H](NC(=O)c1ccncc1)C(=O)NO)OCc1ccccc1 | 91.2 | 4.04 | 25.5
O=C(NCCCC[C@H](NC(=O)c1ccco1)C(=O)NO)OCc1ccccc1 | 159 | 3.8 | 8.08
O=C(NCCCC[C@H](NC(=O)c1ccco1)C(=O)O)OCc1ccccc1 | 1120 | 2.95 | 8.49
O=C(NCCCC[C@H](NC(=O)c1cccs1)C(=O)O)OCc1ccccc1 | 1250 | 2.9 | 12.7
O=C(NCCCC[C@H](NC(=O)c1cccnc1)C(=O)NO)OCc1ccccc1 | 94.3 | 4.03 | 8
O=C(NCCCC[C@H](NC(=O)c1cnccn1)C(=O)NO)OCc1ccccc1 | 97 | 4.01 | 14.3
O=C(NCCCC[C@H](NC(=O)c1cccs1)C(=O)NO)OCc1ccccc1 | 159 | 3.8 | 12.6
O=C(NCCCC[C@H](NC(=O)c1ccc([N+](=O)[O-])cc1)C(=O)O)OCc1ccccc1 | 202 | 3.69 | 19.2
O=C(NCCCC[C@H](NC(=O)c1ccc(Br)cc1)C(=O)O)OCc1ccccc1 | 188 | 3.73 | 13.1
O=C(NCCCC[C@H](NC(=O)c1ccc(Br)cc1)C(=O)NO)OCc1ccccc1 | 112 | 3.95 | 9.94
O=C(NCCCC[C@H](NC(=O)c1ccncc1)C(=O)O)OCc1ccccc1 | 292 | 3.54 | 8.76
O=C(NCCCC[C@H](NC(=O)c1ccc([N+](=O)[O-])cc1)C(=O)NO)OCc1ccccc1 | 108 | 3.97 | 32
O=C(NCCCC[C@H](NC(=O)c1cccc([N+](=O)[O-])c1)C(=O)O)OCc1ccccc1 | 111 | 3.96 | 7.48
O=C(NCCCC[C@H](NC(=O)c1ccc(Cl)cc1Cl)C(=O)O)OCc1ccccc1 | 127 | 3.9 | 17.8
O=C(NCCCC[C@H](NC(=O)c1cccc([N+](=O)[O-])c1)C(=O)NO)OCc1ccccc1 | 95.8 | 4.02 | 11.7
O=C(NCCCC[C@H](NC(=O)c1cnccn1)C(=O)O)OCc1ccccc1 | 197 | 3.7 | 2.93
